A selection: hits, their analogues and other compounds. The true share with any hit is near 3.4%.
A3G deaminase – blocks human APOBEC3G single-stranded DNA deamination; Q9HC16; recombinant A3G, ssDNA deamination FAM/TAMRA fluorescence; inhibition, % at 20 µM; 330,000 tested, 0.28% active;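 active = inhibition of at least 40% at 20 µM, with no more than 30% in the related APOBEC3A deaminase screen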
UCH37 inh – inhibitors of human deubiquitinating enzyme UCH37; AID 588478; Q9Y5K5; purified proteasome/UCH37, Ub-AMC cleavage fluorescence; inhibition, % (no concentration beside the values); 330,000 tested, 0.33% active;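 active = mean inhibition over replicate wells above about 20%, limit read from the data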
Target sequence (Q9Y5K5 whole entry, looked up): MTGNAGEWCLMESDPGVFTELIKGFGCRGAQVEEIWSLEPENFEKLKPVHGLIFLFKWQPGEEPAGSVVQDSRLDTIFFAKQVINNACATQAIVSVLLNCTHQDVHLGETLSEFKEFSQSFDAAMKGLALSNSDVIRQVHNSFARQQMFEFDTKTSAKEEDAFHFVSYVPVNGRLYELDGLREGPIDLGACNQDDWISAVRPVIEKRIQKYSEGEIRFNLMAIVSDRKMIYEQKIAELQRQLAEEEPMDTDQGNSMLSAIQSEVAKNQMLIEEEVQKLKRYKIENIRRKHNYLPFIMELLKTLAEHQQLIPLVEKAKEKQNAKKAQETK
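Test system – human UCH37 enzyme supplied as purified proteasome complex · Incubation – 30 min preincubation with enzyme, 25 min cleavage at room temperature · Detection – AMC fluorescence from Ub-AMC cleavage, excitation 355 nm, emission 460 nm · Benchmarks – no-proteasome wells (full inhibition) and compound-free wells (no inhibition)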
Arrestin-AP2 inh – inhibitors of human beta-arrestin and AP2 interaction; AID 504490; FITC-arrestin peptide / GST-AP2 beads, flow cytometry; AP2 beta2 appendage carries R879A mutation; 340,000 tested, 0.31% active; inhibition, % at 10 µM;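 active = inhibition above a set limit, near 3 SD of compounds lacking own fluorescence, cut at about 54% in these data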
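test system = AP2 appendage R879A on GSH beads | buffer or medium = PBS plus Tween 20 (0.05%) and BSA (0.1%) | incubation = 12 min plus 1 h, RT | detection = bead flow cytometry, FITC channel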
PolyA inhibitor – inhibitors of polyadenylation in S. cerevisiae | S. cerevisiae SKY197-pL101 polyadenylation reporter, beta-gal luminescence; efflux-impaired pdr1/pdr3 knockout yeast; score 100 = 6 SD above DMSO | activity score, % at 12 µM | 300,000 tested, 0.02% active;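 active = lowest replicate activity score at least 50, where 100 means six control SD above control mean; inconclusive = lowest score under 50 but half or more replicates reach 50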;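 note: yeast exposed to compound for 9 h at 30 °C; higher score means more reporter readthrough which indicates perturbed polyadenylation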
A3A deaminase – inhibitors of human APOBEC3A DNA deaminase | inhibition, % at 20 µM | 330,000 tested, 0.41% active | recombinant A3A, FAM/TAMRA ssDNA deamination fluorescence;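 active = at least 40% inhibition at 20 µM here, with at most 30% in a related deaminase screen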
Target sequence (P31941 whole entry, looked up): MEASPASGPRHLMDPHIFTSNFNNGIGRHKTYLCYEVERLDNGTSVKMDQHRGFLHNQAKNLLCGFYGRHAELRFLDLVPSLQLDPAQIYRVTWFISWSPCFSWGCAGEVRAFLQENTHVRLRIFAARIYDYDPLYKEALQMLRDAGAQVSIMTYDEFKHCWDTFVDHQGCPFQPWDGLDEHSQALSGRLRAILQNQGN
AHR activator – activates the human aryl hydrocarbon receptor | AID 2796 | 320,000 tested, 2.5% active | activation, % at 5 µM | AHR-responsive luciferase reporter cells, luminescence | P35869; in the data active = activation above about 47%
AHR act cf – human AHR activation, confirmation. shares compounds with AHR activator. human cells, AHR-responsive luciferase reporter, luminescence. activation, % at 9 µM. 2,300 tested, 87% active. AID 2845; in the data active = activation above about 49%;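 note: HepG2 hepatoma cells carrying a DRE-driven firefly luciferase reporter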
PXR counter – activates human PXR in AHR activator counter-screen. shares compounds with AHR activator. cell-based PXR reporter, luciferase luminescence. activation, % at 11.6 µM. 2,300 tested, 88% active; in the data active = activation above about 11%;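 note: human hepatoma DPX-2 cells expressing full-length human PXR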
Each line names hits and unclear results; the compound was inactive in the other large screens (follow-up assays come after a bar, where shown).

O=C1c2ccccc2C(=O)c2[nH]cnc21	none (no result: A3G deaminase, UCH37 inh, A3A deaminase, AHR activator)
COc1cccc(Cn2nnc(C(=O)Nc3cc(C)ccc3OC)c2N)c1	AHR activator 128 | AHR act cf inactive | PXR counter 26
CCOc1cc(C=NNC(=O)c2cccnc2)ccc1OCC(=O)N(C)C	none (no result: A3G deaminase, Arrestin-AP2 inh, PolyA inhibitor, A3A deaminase, AHR activator)
Cc1onc(-c2ccccc2)c1-c1csc(NN=Cc2ccccc2)n1	none (no result: A3G deaminase, Arrestin-AP2 inh, PolyA inhibitor, A3A deaminase, AHR activator)
O=C(O)Cc1sc(NN=Cc2ccncc2)nc1-c1ccccc1	none (no result: A3G deaminase, Arrestin-AP2 inh, PolyA inhibitor, A3A deaminase, AHR activator)
OC[C@@H](O)[C@H](O)C(C=NNc1ccccc1)=NNc1ccccc1	none (no result: A3G deaminase, Arrestin-AP2 inh, PolyA inhibitor, A3A deaminase, AHR activator)
O=C(Nc1ccc2c(c1)CCC2)Nc1ccc2c(c1)OCO2	AHR activator 85 | AHR act cf 52 | PXR counter 43
Cc1noc(/C=C/c2ccccn2)c1[N+](=O)[O-]	none
COC(=O)C1=C(C)N(Cc2ccccc2)C(=NCCc2c[nH]c3ccccc23)N[C@H]1c1ccccc1	none (no result: PolyA inhibitor)
O=C(CCn1nc(-c2ccccc2)ccc1=O)N1CCN(c2ccccn2)CC1	AHR activator 82 | AHR act cf inactive | PXR counter inactive
Cc1c(N=C(N)N=C(N)Nc2ccccc2)c(=O)n(-c2ccccc2)n1C	none (no result: A3G deaminase, Arrestin-AP2 inh, PolyA inhibitor, A3A deaminase, AHR activator)
COc1cc(C=NNC(=O)c2cccnc2)ccc1OCC(=O)Nc1c(C)cc(C)cc1C	none (no result: A3G deaminase, Arrestin-AP2 inh, PolyA inhibitor, A3A deaminase, AHR activator)
Cc1nn(-c2ccccc2)c2sc(C(=O)NC3CC3)cc12	AHR activator 84.4 | AHR act cf 79.6 | PXR counter 38.7
COc1ccc(C=NNC(=O)c2ccn[nH]2)cc1COc1ccc(F)cc1	none (no result: A3G deaminase, Arrestin-AP2 inh, PolyA inhibitor, A3A deaminase, AHR activator)
COc1ccc2c(C)nc(Nc3nc(C)cc(C)n3)nc2c1	AHR activator 108.7 | AHR act cf 100.9 | PXR counter 20.8
O=c1c2ccccc2[nH]c(=S)n1CCc1ccccc1	AHR activator 121 | AHR act cf 159 | PXR counter 38
COc1ccc(C(=O)NC(=S)Nc2cc(C)ccn2)cc1[N+](=O)[O-]	AHR activator 82 | AHR act cf 109 | PXR counter 13
COc1ccc2nc(N/C(N)=N/C(=S)Nc3ccccc3)nc(C)c2c1	none
CCOc1ccccc1NC(=O)Nc1ccon1	none
O=C(O)COc1ccc(C=Nn2c(COc3ccccc3)nc3ccccc3c2=O)cc1	none (no result: A3G deaminase, Arrestin-AP2 inh, PolyA inhibitor, A3A deaminase, AHR activator)
CCOc1ccccc1C(=O)NCC(=O)Nc1ccc2c(c1)OCO2	AHR activator 83 (no result: PolyA inhibitor) | AHR act cf 100 | PXR counter 102
Cc1ccccc1OC(C)C(=O)Nc1ccc2c(c1)OCO2 (stereo not drawn)	AHR activator 102 | AHR act cf 51 | PXR counter 36
BrC(=C\c1ccccc1)/C=N/Nc1nc2ccccc2[nH]1	AHR activator 149 (no result: UCH37 inh) | AHR act cf 49 | PXR counter 59
C/C(=N\Nc1ccc([N+](=O)[O-])cc1)c1cc2ccccc2o1	AHR activator 81 (no result: UCH37 inh) | AHR act cf 128 | PXR counter 15
Cc1cc(C=NNC(=O)c2ccncc2)c(C)n1-c1ccccc1	none (no result: A3G deaminase, Arrestin-AP2 inh, PolyA inhibitor, A3A deaminase, AHR activator)
CCC(CC)C(=O)Nc1c(C)n(C)n(-c2ccccc2)c1=O	none
CCOC(=O)C(=NNc1ccc(Cl)cc1)S(=O)(=O)c1ccccc1	none (no result: A3G deaminase, Arrestin-AP2 inh, PolyA inhibitor, A3A deaminase, AHR activator)
Cc1onc(-c2ccc(Cl)cc2Cl)c1-c1csc(NN=Cc2ccccc2)n1	none (no result: A3G deaminase, Arrestin-AP2 inh, PolyA inhibitor, A3A deaminase, AHR activator)
C/C(=N\NC(=O)c1c[nH]c2ccccc12)c1ccc(C)o1	AHR activator 82.1 (no result: UCH37 inh) | AHR act cf 119.5 | PXR counter 17.2
CC(/C=C/c1ccco1)=NNC(=O)Cc1cccs1	none (no result: A3G deaminase, Arrestin-AP2 inh, PolyA inhibitor, A3A deaminase, AHR activator)
Cc1cccc(N=Cc2sc3ccccc3c2O)n1	none (no result: A3G deaminase, Arrestin-AP2 inh, PolyA inhibitor, A3A deaminase, AHR activator)
O=C(c1cccc(S(=O)(=O)N2CCc3ccccc32)c1)N1CCN(c2ccccn2)CC1	AHR activator 80 | AHR act cf 93 | PXR counter 200
COc1ccc2c(c1)c(/C=N/Nc1nc3ccccc3[nH]1)c(C)n2C	AHR activator 98 (no result: UCH37 inh) | AHR act cf 63 | PXR counter 40
O=C1Nc2ccccc2C1=NN1CCOCC1	none (no result: A3G deaminase, Arrestin-AP2 inh, PolyA inhibitor, A3A deaminase, AHR activator)
COc1cc(NC(=O)c2ccccc2)c(OC)cc1NC(=O)CN1CCCCC1	AHR activator 82.6 | AHR act cf 96.1 | PXR counter 22.8
N#Cc1c(-c2ccc(Br)cc2)cc(-c2cccnc2)nc1N	AHR activator 93.1 | AHR act cf 72.8 | PXR counter 18.3
Nc1c(C(=O)c2ccccc2)oc2ccc(Br)cc12	AHR activator 79 | AHR act cf 120 | PXR counter 12
COc1cc(/C=N/Nc2nc(Nc3ccccc3)nc(-n3nc(C)cc3C)n2)cc(OC)c1OC	AHR activator 79.6 (no result: UCH37 inh) | AHR act cf 67.8 | PXR counter 26.0
COc1ccc(CN2CC[C@H]3C=CCc4cccc(c43)C2)cc1	AHR activator 82.5 (no result: PolyA inhibitor) | AHR act cf inactive | PXR counter 26.1
O=C(CON=Cc1ccc(OC(F)F)cc1)NC1CCCCCC1	none (no result: A3G deaminase, Arrestin-AP2 inh, PolyA inhibitor, A3A deaminase, AHR activator)
CCc1sc(N(C(=O)Cc2ccccc2)c2ccccc2)nc1-c1ccccc1	none
O=C(NC1=NCCS1)c1ccc(Cl)c(S(=O)(=O)N2CCCC2)c1	none
C=CCc1c(C)nc(C)nc1NN=Cc1ccc(F)cc1	none (no result: A3G deaminase, Arrestin-AP2 inh, PolyA inhibitor, A3A deaminase, AHR activator)
COc1ccc(C2CC(c3cccs3)=NN2C(=O)CSc2nc3ccccc3o2)cc1 (stereo not drawn)	AHR activator 93.3 | AHR act cf 49.5 | PXR counter 44.9
Cc1nccn1CC(=O)NN=Cc1cc(Br)cs1	none (no result: A3G deaminase, Arrestin-AP2 inh, PolyA inhibitor, A3A deaminase, AHR activator)
COc1ccc(-c2cc(-c3cc(OC)ccc3O)[nH]n2)cc1	AHR activator 158.8 | AHR act cf 140.3 | PXR counter 17.7
O=C(NC1CCCC1)c1c(O)nc2sccn2c1=O	AHR activator 85 | AHR act cf 114 | PXR counter inactive
Cc1nnc(N2C(=O)c3cccc4c([N+](=O)[O-])ccc(c34)C2=O)s1	AHR activator 87 | AHR act cf 100
CCc1noc(N)c1C(=O)Nc1ccc(F)c(Cl)c1	AHR activator 80 | AHR act cf 109 | PXR counter 12
Cc1ccc(-c2nc3cccnc3s2)cc1NS(=O)(=O)c1ccc2c(c1)OCCO2	AHR activator 105 | AHR act cf 73 | PXR counter 104
CCOC(=O)c1sc(N/N=C/c2ccc(N(C)C)cc2)nc1C	AHR activator 129.9 (no result: UCH37 inh) | AHR act cf 85.5 | PXR counter 10.6
Cc1cccc(C(=O)Oc2ccc(/C=N/NC(=O)c3ccc(O)cc3)cc2)c1	none (no result: UCH37 inh, AHR activator)
COc1ccc(-c2nc3cnccn3c2Nc2ccc3c(c2)OCO3)cc1	AHR activator 105 | AHR act cf 85 | PXR counter 144
CCOc1ccc(Nc2nc3ccccc3n3nnnc23)cc1	AHR activator 132.3 | AHR act cf 84.8 | PXR counter 15.5

High-throughput results: PubChem, several laboratories
